Test results: the M2OR odorant receptor database

molecular target: T1, UniProt Q7TR79; conditions: stereoisomer not certain
T1 sequence (whole entry): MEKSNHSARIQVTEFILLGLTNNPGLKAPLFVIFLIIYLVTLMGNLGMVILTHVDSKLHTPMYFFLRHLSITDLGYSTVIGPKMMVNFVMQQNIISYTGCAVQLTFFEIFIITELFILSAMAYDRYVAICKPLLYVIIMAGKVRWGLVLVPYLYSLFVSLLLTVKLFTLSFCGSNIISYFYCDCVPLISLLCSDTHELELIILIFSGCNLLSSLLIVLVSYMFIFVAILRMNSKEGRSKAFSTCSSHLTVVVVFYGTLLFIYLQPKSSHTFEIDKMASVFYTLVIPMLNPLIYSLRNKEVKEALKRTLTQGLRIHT
Method in brief: (§1)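 Whether a receptor–molecule pair is responsive (active) rests on the original authors' judgment that its measured signal was statistically different from baseline. Pairs without that judgment are non-responsive (inactive). Sources used varied assay methods, commonly transient luciferase assays in mammalian cell lines.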
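Note: active if original authors judged signal statistically different from baseline.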

Odorant receptor agonist call, inactive:
CCc1ccc(O)cc1
CCc1ncc(C)nc1CC
OCCCCCCCCCO
C=C(C)C1CC=C(C)CC1 (configuration not stated)
C=CC(=C)CCC=C(C)C
C=CC(C)=CCC=C(C)CCC=C(C)C
OCC=Cc1ccccc1
CCN(CC)CC
CC=C(C)C=O
CC1CC=CCCCCCCCCCC(=O)C1 (configuration not stated)
CC(=O)C=CC1=C(C)CCCC1(C)C
C1CCOCC1
CCSSCC
C=CC(=O)CCCCC
CC=CC(=O)C1=C(C)CCCC1(C)C
CCOC(=O)C(C)CC (configuration not stated)
CCC=CCCCCC=O
CCCCCCC=CC=O
CCCCCCC(=O)OCCCC
CCCC(C)C(=O)OCC (configuration not stated)
CCCCC=O
CCCCCOC(=O)CCC
Cc1ccc2c(c1)OCC(=O)CO2
COc1nccnc1C(C)C
C=C(CC)CCCC(C)(C)O
CCCCCC(C)O (configuration not stated)
C1CCOC1
CCc1occc(=O)c1O
COc1cnccn1
CCCCCC=CCCC=O

molecular target: T2, UniProt Q7TRM0; conditions: stereoisomer not certain
T2 sequence (whole entry): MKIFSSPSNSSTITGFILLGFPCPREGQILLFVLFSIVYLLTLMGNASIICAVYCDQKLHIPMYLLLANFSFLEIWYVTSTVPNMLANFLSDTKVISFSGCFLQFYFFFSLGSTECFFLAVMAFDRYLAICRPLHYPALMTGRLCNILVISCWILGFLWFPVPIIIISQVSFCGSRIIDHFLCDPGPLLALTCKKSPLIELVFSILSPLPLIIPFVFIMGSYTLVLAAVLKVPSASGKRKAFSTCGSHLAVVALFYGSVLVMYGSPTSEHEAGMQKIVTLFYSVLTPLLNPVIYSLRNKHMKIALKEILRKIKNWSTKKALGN
Method in brief: as §1

Odorant receptor agonist call, inactive:
O=C([O-])CCCCC(=O)[O-].[H+].[H+]
O=C(O)CCCBr
O=C(O)CCCCCC(=O)O
O=C(O)CCCCBr

molecular target: T3, UniProt Q7TRN9; conditions: stereoisomer not certain
T3 sequence (whole entry): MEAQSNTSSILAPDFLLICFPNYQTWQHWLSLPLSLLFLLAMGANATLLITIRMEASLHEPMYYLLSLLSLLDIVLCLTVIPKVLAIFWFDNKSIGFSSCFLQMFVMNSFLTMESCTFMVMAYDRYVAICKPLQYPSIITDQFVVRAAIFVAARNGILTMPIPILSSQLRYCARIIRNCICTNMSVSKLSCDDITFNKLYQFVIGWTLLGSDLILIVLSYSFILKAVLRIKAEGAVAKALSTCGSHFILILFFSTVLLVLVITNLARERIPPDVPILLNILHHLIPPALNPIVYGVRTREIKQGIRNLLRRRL
Method in brief: as §1

Odorant receptor agonist call, inactive:
O=C([O-])CCCCC(=O)[O-].[H+].[H+]
O=C(O)CCCBr
O=C(O)CCCCCC(=O)O
O=C(O)CCCCBr

molecular target: T4, UniProt Q7TRR8; conditions: stereoisomer not certain
T4 sequence (whole entry): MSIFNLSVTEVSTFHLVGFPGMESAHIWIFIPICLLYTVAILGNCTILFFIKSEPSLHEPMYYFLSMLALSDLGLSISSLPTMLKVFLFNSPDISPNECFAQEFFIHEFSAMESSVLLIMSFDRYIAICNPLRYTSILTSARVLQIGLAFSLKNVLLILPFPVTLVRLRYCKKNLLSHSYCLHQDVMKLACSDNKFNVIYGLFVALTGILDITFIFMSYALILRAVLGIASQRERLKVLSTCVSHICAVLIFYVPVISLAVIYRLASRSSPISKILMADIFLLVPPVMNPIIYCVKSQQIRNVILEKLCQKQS
Method in brief: as §1

Odorant receptor agonist call, inactive:
O=C([O-])CCCCC(=O)[O-].[H+].[H+]
O=C(O)CCCBr
O=C(O)CCCCCC(=O)O
O=C(O)CCCCBr

molecular target: T5, UniProt Q7TRX0; conditions: stereoisomer not certain
T5 sequence (whole entry): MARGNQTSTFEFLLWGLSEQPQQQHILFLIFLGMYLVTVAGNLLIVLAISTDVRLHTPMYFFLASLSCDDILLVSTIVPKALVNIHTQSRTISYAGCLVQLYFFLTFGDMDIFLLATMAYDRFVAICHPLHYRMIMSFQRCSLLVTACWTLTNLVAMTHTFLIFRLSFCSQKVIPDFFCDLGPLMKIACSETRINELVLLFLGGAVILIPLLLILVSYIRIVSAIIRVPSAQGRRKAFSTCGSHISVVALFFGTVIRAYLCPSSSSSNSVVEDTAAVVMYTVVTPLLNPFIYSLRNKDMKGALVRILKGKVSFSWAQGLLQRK
Method in brief: as §1

Odorant receptor agonist call, inactive:
CCc1ccc(O)cc1
CCc1ncc(C)nc1CC
OCCCCCCCCCO
C=C(C)C1CC=C(C)CC1 (configuration not stated)
C=CC(=C)CCC=C(C)C
C=CC(C)=CCC=C(C)CCC=C(C)C
OCC=Cc1ccccc1
CCN(CC)CC
CC=C(C)C=O
CC1CC=CCCCCCCCCCC(=O)C1 (configuration not stated)
CC(=O)C=CC1=C(C)CCCC1(C)C
C1CCOCC1
CCSSCC
C=CC(=O)CCCCC
CC=CC(=O)C1=C(C)CCCC1(C)C
CCOC(=O)C(C)CC (configuration not stated)
CCC=CCCCCC=O
CCCCCCC=CC=O
CCCCCCC(=O)OCCCC
CCCC(C)C(=O)OCC (configuration not stated)
CCCCC=O
CCCCCOC(=O)CCC
Cc1ccc2c(c1)OCC(=O)CO2
COc1nccnc1C(C)C
C=C(CC)CCCC(C)(C)O
CCCCCC(C)O (configuration not stated)
C1CCOC1
CCc1occc(=O)c1O
COc1cnccn1
CCCCCC=CCCC=O
